Measured values from ChEMBL document CHEMBL4665666, “Discovery and characterization of trypanocidal cysteine protease inhibitors from the 'malaria box'” (Eur J Med Chem, 2019).

Assays:
[1] = target: Rhodesain (Trypanosoma brucei rhodesiense) (UniProt Q95PM0); experiment: Inhibition of recombinant Trypanosoma brucei rhodesain expressed in Pichia pastoris at 5 uM using Z-FR-AMC as substrate and measured at 12 sec interval for 5 mins without preincubation by fluorimetric analysis relative to control
Outline: (§1)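 Recombinant rhodesain or cruzain (1 nM) in 0.1 M sodium acetate pH 5.5, 0.01% Triton X-100, 1 mM β-mercaptoethanol. Compound at a single concentration, either without or after 10 min enzyme pre-incubation. Inhibition is relative to DMSO, with E-64 as positive control. Done in duplicate (primary screen) or triplicate.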

[2] = target: Cruzipain (Trypanosoma cruzi) (UniProt P25779); experiment: Inhibition of recombinant Trypanosoma cruzi cruzain at 100 uM preincubated for 10 mins in presence of 0.01% Triton X-100 relative to control
Outline: (§2)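 To test detergent sensitivity, cruzain was pre-incubated 10 min at room temperature with compound with no Triton X-100, 0.01% or 0.1% Triton X-100. Cleavage of Z-FR-AMC was then followed at pH 5.5 in acetate buffer. Percent inhibition was compared across detergent levels.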

[3] = target: Rhodesain (Trypanosoma brucei rhodesiense) (UniProt Q95PM0); experiment: Inhibition of recombinant Trypanosoma brucei rhodesain expressed in Pichia pastoris at 5 uM using Z-FR-AMC as substrate preincubated for 10 mins followed by substrate addition and measured at 12 sec interval for 5 mins by fluorimetric analysis relative to control; details: time 15.0 min; outline: as §1
[4] = system: Trypanosoma brucei brucei; experiment: Trypanocidal activity against Trypanosoma brucei brucei Squib 427 assessed as reduction in parasite viability; assay type: functional, organism-based
[5] = target: Rhodesain (Trypanosoma brucei rhodesiense) (UniProt Q95PM0); experiment: Inhibition of recombinant Trypanosoma brucei rhodesain expressed in Pichia pastoris at 10 uM using Z-FR-AMC as substrate and measured at 12 sec interval for 5 mins without preincubation by fluorimetric analysis relative to control
Outline: as §1, with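 “pre-incubation. Z-FR-AMC 2.5 µM, read at 340/440 nm every 12 s for 5 min.” for “pre-incubation.”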

[6] = target: Cruzipain (Trypanosoma cruzi) (UniProt P25779); experiment: Inhibition of recombinant Trypanosoma cruzi cruzain at 100 uM using Z-FR-AMC as substrate and measured at 12 sec interval for 5 mins without preincubation by fluorimetric analysis relative to control
Outline: as §1, with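 “pre-incubation. Z-FR-AMC 2.5 µM, read at 340/440 nm every 12 s for 5 min.” for “pre-incubation.”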

[7] = target: Cruzipain (Trypanosoma cruzi) (UniProt P25779); experiment: Inhibition of recombinant Trypanosoma cruzi cruzain at 10 uM using Z-FR-AMC as substrate preincubated for 10 mins followed by substrate addition and measured at 12 sec interval for 5 mins by fluorimetric analysis relative to control; details: time 15.0 min
Outline: as §1, with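 “pre-incubation. Z-FR-AMC 2.5 µM, read at 340/440 nm every 12 s for 5 min.” for “pre-incubation.”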

[8] = target: Cruzipain (Trypanosoma cruzi) (UniProt P25779); experiment: Inhibition of recombinant Trypanosoma cruzi cruzain at 100 uM preincubated with BSA for 5 mins followed by incubation with enzyme for 5 mins followed by substrate addition relative to control; details: time 10.0 min
Outline: (§3)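 For BSA sensitivity, compound was held 5 min with BSA (2 mg/mL in 0.001% Triton X-100), then 5 min with 1 nM cruzain, before substrate was added and activity monitored. Parallel runs omitted BSA under otherwise identical conditions.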

[9] = target: Rhodesain (Trypanosoma brucei rhodesiense) (UniProt Q95PM0); experiment: Inhibition of recombinant Trypanosoma brucei rhodesain expressed in Pichia pastoris at 100 uM using Z-FR-AMC as substrate preincubated for 10 mins followed by substrate addition and measured at 12 sec interval for 5 mins by fluorimetric analysis relative to control; details: time 15.0 min
Outline: (§4)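 Run with no pre-incubation or with 10 min enzyme-compound pre-incubation. Fluorescence read at 340/440 nm. Concentration was set by solubility under assay conditions. Inhibition is against DMSO, with E-64 as positive control; triplicate.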

[10] = target: Cruzipain (Trypanosoma cruzi) (UniProt P25779); experiment: Inhibition of recombinant Trypanosoma cruzi cruzain at 5 uM using Z-FR-AMC as substrate and measured at 12 sec interval for 5 mins without preincubation by fluorimetric analysis relative to control; outline: as §1
[11] = target: Rhodesain (Trypanosoma brucei rhodesiense) (UniProt Q95PM0); experiment: Inhibition of recombinant Trypanosoma brucei rhodesain expressed in Pichia pastoris at 10 uM using Z-FR-AMC as substrate preincubated for 10 mins followed by substrate addition and measured at 12 sec interval for 5 mins by fluorimetric analysis relative to control; details: time 15.0 min
Outline: as §1, with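 “pre-incubation. Z-FR-AMC 2.5 µM, read at 340/440 nm every 12 s for 5 min.” for “pre-incubation.”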

[12] = target: Cruzipain (Trypanosoma cruzi) (UniProt P25779); experiment: Inhibition of recombinant Trypanosoma cruzi cruzain at 5 uM using Z-FR-AMC as substrate preincubated for 10 mins followed by substrate addition and measured at 12 sec interval for 5 mins by fluorimetric analysis relative to control; details: time 15.0 min; outline: as §1
[13] = target: Cruzipain (Trypanosoma cruzi) (UniProt P25779); experiment: Inhibition of recombinant Trypanosoma cruzi cruzain at 10 uM using Z-FR-AMC as substrate and measured at 12 sec interval for 5 mins without preincubation by fluorimetric analysis relative to control
Outline: as §1, with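 “pre-incubation. Z-FR-AMC 2.5 µM, read at 340/440 nm every 12 s for 5 min.” for “pre-incubation.”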

[14] = target: Rhodesain (Trypanosoma brucei rhodesiense) (UniProt Q95PM0); experiment: Inhibition of recombinant Trypanosoma brucei rhodesain expressed in Pichia pastoris at 100 uM using Z-FR-AMC as substrate and measured at 12 sec interval for 5 mins without preincubation by fluorimetric analysis relative to control; outline: as §4
[15] = target: Cruzipain (Trypanosoma cruzi) (UniProt P25779); experiment: Inhibition of recombinant Trypanosoma cruzi cruzain at 100 uM preincubated for 10 mins in presence of 0.1% Triton X-100 relative to control; outline: as §2
[16] = target: Cruzipain (Trypanosoma cruzi) (UniProt P25779); experiment: Inhibition of recombinant Trypanosoma cruzi cruzain at 100 uM preincubated for 10 mins in absence of Triton X-100 relative to control; outline: as §2
[17] = target: Cruzipain (Trypanosoma cruzi) (UniProt P25779); experiment: Inhibition of recombinant Trypanosoma cruzi cruzain at 100 uM using Z-FR-AMC as substrate preincubated for 10 mins followed by substrate addition and measured at 12 sec interval for 5 mins by fluorimetric analysis relative to control; details: time 15.0 min
Outline: as §1, with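 “pre-incubation. Z-FR-AMC 2.5 µM, read at 340/440 nm every 12 s for 5 min.” for “pre-incubation.”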

[18] = target: Cruzipain (Trypanosoma cruzi) (UniProt P25779); experiment: Inhibition of recombinant Trypanosoma cruzi cruzain at 100 uM preincubated with enzyme for 5 mins followed by substrate addition in absence of BSA relative to control; outline: as §3
[19] = system: Trypanosoma brucei rhodesiense; experiment: Trypanocidal activity against Trypanosoma brucei rhodesiense STI B900 assessed as reduction in parasite viability; assay type: functional, organism-based
[20] = system: Trypanosoma cruzi; experiment: Trypanocidal activity against Trypanosoma cruzi Tulahuen C4 assessed as reduction in parasite viability; assay type: functional, organism-based
[21] = system: Schistosoma mansoni; experiment: Inhibition of recombinant Schistosoma mansoni SmCB1 expressed in Pichia pastoris at 5 uM using Z-FR-AMC as substrate preincubated for 10 mins followed by substrate addition and measured at 23 sec interval for 30 mins by fluorimetric analysis relative to control
Outline: (§5)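 SmCB1 (recombinant, 8 nM) in 0.1 M sodium acetate pH 5.5 with 0.01% Triton X-100 and 4 mM β-mercaptoethanol. Compound at 5 µM, either not pre-incubated or pre-incubated 10 min with enzyme. Z-FR-AMC 20 µM, fluorescence 340/440 nm every 23 s for 30 min. Inhibition is versus DMSO, with E-64 control; each condition in duplicate.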

[22] = system: Schistosoma mansoni; experiment: Inhibition of recombinant Schistosoma mansoni SmCB1 expressed in Pichia pastoris at 5 uM using Z-FR-AMC as substrate and measured at 23 sec interval for 30 mins without preincubation by fluorimetric analysis relative to control; outline: as §5
[23] = target: Cruzipain (Trypanosoma cruzi) (UniProt P25779); experiment: Inhibition of recombinant Trypanosoma cruzi cruzain at 10 uM preincubated for 10 mins in absence of Triton X-100 relative to control; outline: as §2
[24] = target: Cruzipain (Trypanosoma cruzi) (UniProt P25779); experiment: Inhibition of recombinant Trypanosoma cruzi cruzain at 10 uM preincubated for 10 mins in presence of 0.1% Triton X-100 relative to control; outline: as §2
[25] = target: Cruzipain (Trypanosoma cruzi) (UniProt P25779); experiment: Inhibition of recombinant Trypanosoma cruzi cruzain at 10 uM preincubated for 10 mins in presence of 0.01% Triton X-100 relative to control; outline: as §2
[26] = target: Cruzipain (Trypanosoma cruzi) (UniProt P25779); experiment: Inhibition of recombinant Trypanosoma cruzi cruzain at 10 uM preincubated with BSA for 5 mins followed by incubation with enzyme for 5 mins followed by substrate addition relative to control; details: time 10.0 min; outline: as §3
[27] = target: Cruzipain (Trypanosoma cruzi) (UniProt P25779); experiment: Inhibition of recombinant Trypanosoma cruzi cruzain at 10 uM preincubated with enzyme for 5 mins followed by substrate addition in absence of BSA relative to control; outline: as §3

Sequence of Cruzipain (Trypanosoma cruzi) (P25779 123-467 limits assumed): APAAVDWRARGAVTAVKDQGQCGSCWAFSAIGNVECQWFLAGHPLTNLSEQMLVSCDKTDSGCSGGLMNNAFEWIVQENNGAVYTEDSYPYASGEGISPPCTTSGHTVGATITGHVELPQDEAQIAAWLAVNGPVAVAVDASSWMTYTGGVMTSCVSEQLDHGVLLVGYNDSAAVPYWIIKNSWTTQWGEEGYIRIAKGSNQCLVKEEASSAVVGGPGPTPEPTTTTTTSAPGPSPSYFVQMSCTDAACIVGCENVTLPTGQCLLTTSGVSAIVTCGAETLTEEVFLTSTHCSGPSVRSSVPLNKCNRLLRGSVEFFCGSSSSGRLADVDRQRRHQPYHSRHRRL
Sequence of Rhodesain (Trypanosoma brucei rhodesiense) (Q95PM0 1-450): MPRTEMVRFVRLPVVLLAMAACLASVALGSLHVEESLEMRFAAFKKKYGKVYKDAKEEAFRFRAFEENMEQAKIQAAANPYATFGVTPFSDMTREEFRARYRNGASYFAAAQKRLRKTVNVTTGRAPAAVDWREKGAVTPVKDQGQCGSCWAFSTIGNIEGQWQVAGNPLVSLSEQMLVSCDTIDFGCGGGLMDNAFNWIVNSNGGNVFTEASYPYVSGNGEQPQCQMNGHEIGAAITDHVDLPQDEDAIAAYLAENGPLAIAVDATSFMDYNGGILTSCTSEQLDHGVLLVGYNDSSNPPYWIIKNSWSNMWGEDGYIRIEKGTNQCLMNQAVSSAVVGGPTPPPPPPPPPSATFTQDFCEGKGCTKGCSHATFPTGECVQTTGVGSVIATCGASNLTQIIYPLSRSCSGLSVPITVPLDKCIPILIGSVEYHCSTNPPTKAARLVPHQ

| Compound | inhibition [1] [%] | inhibition [3] [%] | IC50 [4] [µM] | inhibition [5] [%] | inhibition [7] [%] | inhibition [10] [%] | inhibition [11] [%] | inhibition [12] [%] | inhibition [13] [%] | IC50 [19] [µM] | inhibition [21] [%] | inhibition [22] [%] | further results |
| --- | --- | --- | --- | --- | --- | --- | --- | --- | --- | --- | --- | --- | --- |
| COCCNCC(O)Cn1c2ccc(Cl)cc2c2cc(Cl)ccc21 (configuration not stated) | 33.6 | 62.4 | 0.7 | 14 | 28 | 18.4 | 3 | 42.1 | 14 | 0.4 |  |  | inhibition [2]: 25.5%; inhibition [6]: 50%; inhibition [8]: 61.3%; inhibition [9]: 48%; inhibition [14]: 38%; inhibition [15]: 47.3%; inhibition [16]: 100%; inhibition [17]: 67%; inhibition [18]: 87.9% |
| CC(=O)c1ccc(NC(=O)CSc2nc(-c3ccccc3Cl)ns2)cc1 | 39.9 | 67.5 | 32 | 10 | 23 | 55.2 | 43 | 76.6 | 10 | 32 |  |  | IC50 [20]: 32 µM |
| Cc1cc(NC(=O)c2cccc(C(F)(F)F)c2)n(-c2nc(-c3ccc4c(c3)OCO4)cs2)n1 | 41 | 69.4 |  |  |  | 18.4 |  | 42 |  |  | 47.3 | 0 |  |
| Cc1cc(NC(=O)C2c3ccccc3C(=O)N(CC(C)C)C2c2cccs2)no1 (configuration not stated) |  |  |  |  |  |  |  |  |  |  | 0 | 44.9 |  |
| CC(C)(C)c1ccc(O)c(CNC2CCCCC2)c1 |  |  |  |  |  |  |  |  |  |  | 48 | 4.1 |  |
| Cc1ccc(CSCc2ccc(C(=O)NC3CC3)o2)cc1 |  |  |  |  |  |  |  |  |  |  | 50 | 4.7 |  |
| COc1ccc(-c2cc3c(nn2)-c2ccccc2C3=O)cc1 |  |  |  |  |  |  |  |  |  |  | 38.5 | 13.6 |  |
| Cc1ccc(CN2CCC(C(=O)Nc3ccc(-c4cc5ccccc5[nH]4)cc3)CC2)o1 |  |  |  |  |  |  |  |  |  |  | 73 | 9 |  |
| c1ccc(-c2ccc(-c3nc4ccccc4[nH]3)cc2)cc1 | 42.2 | 52.9 | 32 | 14 | 38 | 77 | 52 | 87.1 | 33 | 32 |  |  | inhibition [23]: 100%; inhibition [24]: 7.3%; inhibition [25]: 38.4%; inhibition [26]: 29%; IC50 [20]: 32 µM; inhibition [27]: 41.3% |
